Results reported in ChEMBL document CHEMBL5674883, “The Heterochromatin Landscape in Migrating Cells and the Importance of H3K27me3 for Associated Transcriptome Alterations” (Cells, 2018).

Assays:
[1] = target: Histone-lysine N-methyltransferase EZH2 (Mus musculus) (UniProt Q61188); test: Inhibition of EZH2 in mouse B16-F1 migrating cells assessed as fold change in H3K27me3-independent regulated Ltbp1-mRNA expression at 3 uM measured by […] analysis relative to control cells; format: cell-based
How it was run: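 Confluent B16-F1 cells on fibronectin-coated plates were scratched at multiple sites, washed once with DMEM and left to migrate 3 h in growth medium (37 °C, 7% CO2); unscratched cells served as control. GSK343 (3 µM) was added 3 h before lysis. Poly A mRNA was sequenced (RNA-seq), with 5 replicates for untreated and 3 for treated cells. Differential expression was called by linear model with batch correction, at FDR <0.05 and fold change ≥1.3.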

[2] = target: RNA polymerase II (Mus musculus) (UniProt P08775+Q8CFI7+P97760+A0A3Q4L2S8+Q80UW8+P61219+P62488+Q923G2+P60898+O08740+Q63871+P62876); test: Inhibition of RNA polymerase II in mouse B16-F1 migrating cells assessed as fold change in Arpc4-RNA stability at 0.1 mM measured by […] analysis relative to control cells; format: cell-based

Sequence of Histone-lysine N-methyltransferase EZH2 (Mus musculus) (Q61188 whole entry): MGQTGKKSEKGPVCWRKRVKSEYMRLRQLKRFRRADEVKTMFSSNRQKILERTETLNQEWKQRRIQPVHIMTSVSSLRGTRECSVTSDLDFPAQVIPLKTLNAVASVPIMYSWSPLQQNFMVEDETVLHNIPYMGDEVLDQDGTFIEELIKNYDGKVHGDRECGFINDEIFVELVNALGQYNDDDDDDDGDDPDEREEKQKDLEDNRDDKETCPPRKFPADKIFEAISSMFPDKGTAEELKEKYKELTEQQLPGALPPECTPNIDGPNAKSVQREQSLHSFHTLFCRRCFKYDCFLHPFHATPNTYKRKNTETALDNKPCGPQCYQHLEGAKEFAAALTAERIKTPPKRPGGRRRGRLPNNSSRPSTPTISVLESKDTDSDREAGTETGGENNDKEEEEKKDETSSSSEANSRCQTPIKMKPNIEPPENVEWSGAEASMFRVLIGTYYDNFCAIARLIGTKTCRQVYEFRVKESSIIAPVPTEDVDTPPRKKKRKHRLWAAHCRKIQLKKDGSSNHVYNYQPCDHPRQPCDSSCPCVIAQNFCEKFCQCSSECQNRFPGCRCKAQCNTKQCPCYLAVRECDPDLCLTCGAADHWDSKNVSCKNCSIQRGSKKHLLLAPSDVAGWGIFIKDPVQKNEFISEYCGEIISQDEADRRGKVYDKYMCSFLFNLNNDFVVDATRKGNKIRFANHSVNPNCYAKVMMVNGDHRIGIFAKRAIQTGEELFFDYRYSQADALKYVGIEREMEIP

Row | SMILES | log2FC [1] | log2FC [2]
1 | CCCc1cc(C)[nH]c(=O)c1CNC(=O)c1cc(-c2ccnc(N3CCN(C)CC3)c2)cc2c1cnn2C(C)C | 1.19 | 
2 | OC[C@H]1O[C@@H](n2cnc3cc(Cl)c(Cl)cc32)[C@H](O)[C@@H]1O |  | 0.44
